According to the EternaBench riboswitch data:

Test system: MS2 coat protein
Test: apparent Kd, MS2 coat protein; higher = weaker binding; RNA-MaP array; FMN 200 µM where present
Method in brief: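 Designs were transcribed by stalled E. coli RNA polymerase on Illumina sequencing-chip clusters. They were titrated with SNAP-549-labelled MS2 coat protein from 0.7 or 1.5 nM, doubling to 3 µM, without and then with constant ligand. Buffer: 100 mM Tris-HCl pH 7.5, 80 mM KCl, 4 mM MgCl2, BSA, DTT, yeast tRNA, Tween-20. Green signal was normalised to red-channel RNA signal and control-cluster median Fmax. Apparent Kd is the median of filtered per-cluster binding-curve fits.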

[1] = designed as: OFF switch for flavin mononucleotide, no ligand
[2] = ligand present: flavin mononucleotide, designed as: OFF switch for flavin mononucleotide
[3] = designed as: ON switch for flavin mononucleotide, no ligand
[4] = ligand present: flavin mononucleotide, designed as: ON switch for flavin mononucleotide

Sequence | apparent Kd [1] | apparent Kd [2] | apparent Kd [3] | apparent Kd [4]
UUCUUUCCUCAUGUACAUGAGGAACAUGAGGAUCACCCAUGUAGAAGGAUUUCAAUUAAAUUAAAAUAGGAUAUACAUCUAUUU | 10.4 nM | 9.34 nM |  | 
UGUUGUAUUACAGGAUAUCUAGUAUUUUUGUUUAGAGAAGGGUAUUCACAUGAGGAUCACCCAUGUAUAUACGAGGAAGUUGUG |  |  | 57.2 nM | 63.7 nM
GUAGCAUACCGAGGAUAUUCAUACCGGAAACGGACAUGAGGAUCACCCAUGUGGCGAAAGCCUUUGGAGAAGGCGGAAUGCUAC |  |  | 13.2 nM | 11.7 nM
CUUUUGUGAGGAUAUUAGUAGUAAUACAAUAGUAUUACUACUGAGAAGGCACAUGAGGAUCACCCAUGUUCCUC | 38.2 nM | 147 nM |  | 
UUGUACAUAGGAUAUAGUUGUUUGUACAUGAGGAUCACCCAUGUUAUGUAUGUUUUGUUUCUAGAAGGAUGUUGAU | 50.2 nM | 38.9 nM |  | 
AUAGUGCGCGAGAAGGACGUACCACAUGUUGAUCACCGAUAUAAGGAACGUAGGAUAUUGCACAUGAGGAUCACCCAUGUGGAU |  |  | 16.6 nM | 21.3 nM
GGUCCGUAACAGAAGGCCGUAACUGGUAGUGGCGGAGGAUAUGUGGGCGGCCCUUGACAACAUGAGGAUCACCCAUGUAUGUAA |  |  | 335 nM | 20.3 nM
UUUUAACAUGAGGAUCACCCAUGUGAGGAUAUCGAAAUUUAUAUUUAUAUUAAUAUUUCGAGAAGGCACAUUUU | 195 nM | 191 nM |  | 
GGAUGACAAAGUCAUCCAAUUCGAACAUGAGGAUCACCCAUGUAGGAUAUGCUUCUCAAAGAGAAGCAGAAGGACAUGUGCCUU | 29.5 nM | 215 nM |  | 
AAGCCUACAAUGGUGUAAUGUACAUGAGGAUCACCCAUGUACAGAAGGUGGAAUGUAAAAGGUGCCAAGGAUAUGUAUGCGGGU | 12.6 nM | 16.4 nM |  | 
UAUUUAAGAGGAUAUACAUGAGGAUCACCCAUGUGUGUCAAUACGCGUGAUUUUUCAUGUAGAAGGCUUGGGUA | 233 nM | 129 nM |  | 
GGAUCACGAGGAUAUCGAUUUUAGUACAUGAGGAUCACCCAUGUUGUCCAGGUCUCGAUUCGAGAAGGCGUGAUUC | 36.6 nM | 59.2 nM |  | 
CAGCACUAUCGAGAGGAUAUGCGGUGAUGGACAUGAGGAUCACCCAUGUUAGCGAUGGCAUCACGGCAGAAGGCUCUGCUGCUGC |  |  | 15.6 nM | 12.8 nM
AUUAUUAUAAAUUUGGCAAGUAUCAGAAGGCGUUACAUGAGGAUCACCCAUGUUUUGUAUAGUAACGAGGAUAUGAUAUGGAAA | 15.2 nM | 13.5 nM |  | 
ACAUGAGGAUCACCCAUGUUCACAUAGGAUAUUGAUUUUAUUGGUUUUAGAAUAGUUAUUAAGCUCAAGAAGGAUGCCAGUUGU |  |  | 12.4 nM | 9.97 nM
GGUCGGAGCAGAGGAUAUUACAUGAGGAUCACCCAUGUAUGAACCAAUAGCUGGAAACAGCAAUGUAAGAAGGCUGCUCCGACA | 13.5 nM | 173 nM |  | 
UUUUACCGAGGAUAUACAUUUUUUUUAUUAUCCUCAUUAUUACAUGAGGAUCACCCAUGUAGAAGGCGGAUUUU | 52.9 nM | 112 nM |  | 
ACAUGAGGAUCACCCAUGUAGAAUGAAGAAGGAUGUUACUUGAGACUCACCCAUGUACAUAGGACAUAGGAUAUUCUAAUAAUU |  |  | 10.1 nM | 7.83 nM
GGGAUGUCAGGAUAUCCAAAAGUCUGCCAAUACAGCAGACAGGAGAAGGGACAUGAGGAUCACCCAUGUAAAGA | 39.5 nM | 107 nM |  | 
CCACAGGUAGGAUAUGCUGGGUGGGAUAAAUAUUUCCUGAGACAUGAGGAUCACCCAUGUAGAAGGACCAAAAG | 18.3 nM | 16.1 nM |  | 
AGUCGGAGCAGAGGAUAUACAUGAGGAUCACCCAUGUAAUAAAGUGAAGCCUGGUAACAGGCAAUGUAGAAGGCUGCUCCGACA | 11.3 nM | 77.7 nM |  | 
UGUUGAUAGCAGAAGGACAUGAGGAUCACCCAUGUAAGGUUACAAAUAUAUGUAGGAUAUGCUAUUGACUAAGAGUGAGCGUUC | 8.88 nM | 39.5 nM |  | 
GUAGAGUCAGGAUAUACGAAUAGAUCGAAAGAUCAAUCCAUACAUGAGGAUCACCCAUGUAGAAGGGACUCUAC | 19.3 nM | 22.7 nM |  | 
GCUCCUCGAGUUAGGAUAUGUCGGCUAUCUAAAUGAUAGAAGGGACAUGAGGAUCACCCAUGUCACGGGAUUGA | 56.7 nM | 58.7 nM |  | 
UGAGCAAGAGGAUAUACAAGGCGACCGUGAGGUCGAGGUUUACAUGAGGAUCACCCAUGUAGAAGGCUUGUUCU | 17.2 nM | 38.9 nM |  | 
CUUUUGUGAGGAUAUCAGUAGUAAAUAAAUAAAAUUACUUCUGAGAAGGCACAUGAGGAUCACCCAUGUUCCUC | 34.1 nM | 251 nM |  | 
UUAUUUUUACAGAAGGUUUAAUACUAUGUAUGAGAAGGAUAUGUAACAUGAGGAUCACCCAUGUUUUAUUUAUAUGAGGUUCGU | 13.8 nM | 12.5 nM |  | 
UUUUUUGUUGUGAGGAUAUCGUUGUUGUUGUGGAUCGAGAAGGCACAUGAGGAUCACCCAUGUUUGUUGUGGUU | 89.1 nM | 220 nM |  | 

Sequence | apparent Kd [1] | apparent Kd [2] | apparent Kd [3] | apparent Kd [4]
ACGCGUUGGGAGAAGGUACAUUAAAUUAGUUACACAUGAGGAUCACCCAUGUAAGGAUAUCCCAUCGUGUAAUAUUAUACAGCA | 9.76 nM | 9.62 nM |  | 
AAUUAUAUACAGAAGGAGUUAUUUUGAGGAUUACUAGGAUAUGUUCACAUGAGGAUCACCCAUGUCAUAUUGGGAUUUAUUAUU | 19.5 nM | 26.7 nM |  | 
CCGAAUGUCACAGGAUAUGGUCCGGGCUCACGACCAGAAGGGUGAUCUCACAUGAGGAUCACCCAUGUGUAGGCGUUAGGCUAC |  |  | 35.3 nM | 114 nM
AAUUGGAUCCAGAAGGCAUGGACGACCCGUCACAUUAACAUGAGGAUCACCCAUGUCAAAAUACAUGAGGAUAUGGAUCCUAAA |  |  | 905 nM | 37.9 nM
GGUGUAUAUGAGAAGGCGAUCAUGAAACAUGAUCGAGGAUAUCAUGUAAACAUGAGGAUCACCCAUGUAUGGGAAUAAUGCACC |  |  | 120 nM | 13.6 nM
AAUCCACAUGAGGAUCACCCAUGUCAGGAUAUCGCGCGCGCGGUUUCGGUCGCGCGCGCGAGAAGGGACGGCUG | 28.8 nM | 51.7 nM |  | 
GCUUGUGAAGGAUAUACUGGAGGAGUGCGAUAGAAGCACGAACAUGAGGAUCACCCAUGUAGAAGGUCAGGCGU | 24.4 nM | 29.1 nM |  | 
UUGGACGUCGUAGGAUAUGUAGGAUAUUCCUACAUGAGGAUCACCCAUGUUGACAUGGAAGAAGGACAGUAGGACGAUGUCCAU |  |  | 251 nM | 8.02 nM
CAAUUUAUAACAGGAUAUAUAAUACAAUGGUUAAUAGAAGGGUUUAAUACAUGAGGAUCACCCAUGUCAUGUGUCAUAAUUACC | 23 nM | 17.1 nM |  | 
GUAGUGUAGUGAGGAUAUACGAGAUCGAUAGAUCGGCGAUCCAUUUAUACAUGAGGAUCACCCAUGUAGAAGGCACUUCACUAC | 6.17 nM | 51 nM |  | 
ACAUGCGGAUGAGGAUAUUCAUUUAUGAGGAUAGAAGAAGGCAUACAUGAGGAUCACCCAUGUAUACGCAUGAGGAUCCCUUAC | 39.1 nM | 41 nM |  | 
ACAAAAGUUGAUCCUCGCUACAUGAGGAUCACCCAUGUAAUGGAGGAUAUGCAGCAACAAAACUCGCAGAAGGCCAUUUGCUGG | 52.5 nM | 30.5 nM |  | 
AUAAAGCGAGGAUAUACAUGAGGAUCACCCAUGUGGCAGCCAGGUAGGAGUGACGUCGGUAGAAGGCGCACCCU | 31.9 nM | 35.6 nM |  | 
CUAUGCGGAAUAGGAUAUUCGCUCAUGAGGAUAGAAGAAGGGUUACAUGAGGAUCACCCAUGUAUGCACAUGAGGAUCCCUUAG | 134 nM | 150 nM |  | 
UCCUACAUGGGAGGAUAUGGGAAGAUACAUGAGGAUCACCCAUGUUUAAGAAUGCCGAGAGGCAACUAGAAGGCCCAUGUAGGU |  |  | 876 nM | 54.4 nM
ACGCUUUGGGAGAAGGUACGUUAAAUUUUUUCCACAUGAGGAUCACCCAUGUAAGGAUAUCCCAUCGUUAAAUAGUCUUCAGCA | 9.45 nM | 9.02 nM |  | 
UGGUACUAGGGAGGAUAUGGGAAGAUACAUGAGGAUCACCCAUGUUUAAGAAUGCCGCGAGGCAACUAGAAGGCCCUAGUACCU |  |  | 398 nM | 19.6 nM
CCAUCGAGUGUGAGGAUAUGCUGGUCCUUGGAUCAGCAGAAGGCACAUGAGGAUCACCCAUGUGGAAACGGUGG | 26.6 nM | 191 nM |  | 
AAUAAUUAGUAAGGAUAUACUAGUGAUUAGCUUGUAGAAGGUACAGUCUUAUGUAUAAUAAAUUAACAUGAGGAUCACCCAUGU |  |  | 11.6 nM | 9.86 nM
CGAUGAGGAGUGAGGAUAUCGUGUUCGAAAGAACGUGAGAAGGCACAUGAGGAUCACCCAUGUGAAACUUGUCG | 17.1 nM | 23.9 nM |  | 
GUUAUUUAUGUAGGAUAUGCGAGGCGAGCCUGAGCAGAAGGACAUGAGGAUCACCCAUGUAUUGCGGUUUGUGUUCAGAUCGCU | 17.9 nM | 25.6 nM |  | 
UGGCGGAGCAGAGGAUAUUACAUGAGGAUCACCCAUGUAUGAACCAAUAGCUGGAAACAGCAAUGUAAGAAGGCUGCUCCGACA | 12.1 nM | 176 nM |  | 
AAAAAACAUGAGGAUCACCCAUGUGAGGAUAUGAUGCGAAUAAAGAAAGAAGAAAGCAUCAGAAGGCACAUAUG | 86.6 nM | 254 nM |  | 
AGCACGAAAGUGCAACGAUGUAGCAGAAGGACAUGAGGAUCACCCAUGUAAGGUCUAUGACCAAUGUAGGAUAUGCUACAUCGA | 6.62 nM | 35 nM |  | 
CUAUACAUAUCAGGAUAUCAUCGCGUGGAUUAACCCUGUGAUUACAUGAGGAUCACCCAUGUGCUUGAGAAGGGAUUACUAUUU | 33.7 nM | 152 nM |  | 
UUCGUGUAAGGAUAUACGACCCAUCCCAUUGGGAUGGGCACGUAGAAGGUACAUGAGGAUCACCCAUGUGCUCC | 26.8 nM | 167 nM |  | 
UUGUUGUGAGUAAGGAUAUGAUGCAGGAAACUGCGUCAGAAGGUACAUGAGGAUCACCCAUGUUAAUUUUGUUU | 16.8 nM | 23.5 nM |  | 
